Experimental data as given in ChEMBL document CHEMBL1156659, “Cycloartane triterpenoids from Astragalus bicuspis” (J Nat Prod, 2008).

Tests used:
Leishmania major = assay: Antileishmanial activity against Leishmania major DESTO promastigotes after 72 hrs; format: functional, organism-based
Procedure, shortened: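 Log-phase promastigotes grown at 22-25 °C in RPMI-1640 with 10% heat-inactivated FBS, seeded at 1 × 10^6 cells/mL. Compounds were taken from a 1 mg/mL stock (DMSO, then complete medium), serially diluted, and incubated 21-22 °C for 72 h. Viable parasites were counted microscopically in a Neubauer chamber, and IC50 was derived by curve fitting. Run in duplicate.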

NIH3T3 = assay: Cytotoxicity against mouse 3T3 cells after 72 hrs by MTT assay; format: cell-based
Procedure, shortened: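 Mouse fibroblasts were kept in DMEM with 5% FBS, penicillin and streptomycin at 37 °C under 5% CO2, seeded at 3 × 10^4 cells/mL, and left overnight. Fresh medium holding a compound concentration series was added for 72 h. MTT (2 mg/mL) was added for 4 h, then DMSO, and formazan was read at 540 nm. The value is the concentration giving 50% growth inhibition.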

[1] = Mus musculus, NIH3T3, 72 h, read-out: IC50

Structure (SMILES) | IC50 (Leishmania major) | IC50 (NIH3T3; [1]) [µM] | IC50 (NIH3T3; nih3t3) [µmol]
CC(C)(O)[C@@H]1CC[C@](C)([C@@H]2[C@@H](O)C[C@@]3(C)[C@@H]4C[C@H](O)[C@H]5C(C)(C)[C@@H](O)CC[C@@]56C[C@@]46CC[C@]23C)O1 | 108 µM | > 100 | –
C[C@@H]1C[C@@H]([C@H](O)CC2CC(=O)NC(=O)C2)C(=O)[C@@H](C)C1 [CYCLOHEXIMIDE] | – | – | 0.912
N=C(N)c1ccc(OCCCCCOc2ccc(C(=N)N)cc2)cc1 [PENTAMIDINE] | 4.32 µmol | – | –
CC(C)(O)[C@@H]1CC[C@](C)([C@H]2[C@@H](O)C[C@@]3(C)[C@@H]4C[C@H](O)[C@H]5C(C)(C)[C@@H](O[C@@H]6OC[C@@H](O)[C@H](O)[C@H]6O)CC[C@@]56C[C@@]46CC[C@]23C)O1 | 56.51 µmol | – | 19.51

More lines, main results first:

IC50 (Leishmania major) | Structure (SMILES) | IC50 (NIH3T3; [1]) [µM] | IC50 (NIH3T3; nih3t3) [µmol]
0.54 µmol | C[C@@H]1[C@H](O)[C@@H](C)/C=C/C=C/C=C/C=C/C=C/C=C/C=C/[C@H](O[C@@H]2O[C@H](C)[C@@H](O)[C@H](N)[C@@H]2O)C[C@@H]2O[C@](O)(C[C@@H](O)C[C@@H](O)[C@H](O)CC[C@@H](O)C[C@@H](O)CC(=O)O[C@H]1C)C[C@H](O)[C@H]2C(=O)O [AMPHOTERICIN B] | – | –
93.65 µmol | CO[C@H]1C[C@@H](C)[C@H]2[C@H](C[C@@]3(C)[C@@H]4C[C@H](O)[C@H]5C(C)(C)[C@@H](O[C@@H]6OC[C@@H](O)[C@@H](O)[C@H]6O)CC[C@@]56C[C@@]46CC[C@]23C)O1 | 52.4 | –
64.35 µmol | C[C@@H]1C[C@@]2(O[C@H]3C[C@@]4(C)[C@@H]5C[C@H](O)[C@H]6C(C)(C)[C@@H](O[C@@H]7OC[C@@H](O)[C@@H](O)[C@H]7O)CC[C@@]67C[C@@]57CC[C@]4(C)[C@@H]13)O[C@H](O)[C@]1(C)O[C@H]21 | > 100 | –
